Assay results published in ChEMBL document CHEMBL3108700, “Designing anti-inflammatory drugs from parasitic worms: a synthetic small molecule analogue of the Acanthocheilonema viteae product ES-62 prevents development of collagen-induced arthritis” (J Med Chem, 2013).
Active and inactive are the calls of the source. Unless noted, no cut-off for these calls is given here.

Columns and labels:
[1] = species on record: Mus musculus; experiment: Inhibition of TLR4/IL-1R in BALB/c mouse BMDM assessed as downregulation of LPS-stimulated MyD88 protein expression at 5 ug/mL after 20 hrs by Western blotting analysis relative to control
How it was run: (§1)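 Bone marrow macrophages were treated 20 h with medium, compound (1 or 5 μg/mL) or LPS (100 ng/mL) and lysed in modified RIPA buffer. Protein (30 μg) was separated on Bis-Tris gels, and MyD88 and GAPDH were detected by Western blot with ECL. Densitometric MyD88:GAPDH ratio was normalized to the RPMI value, from six analyses.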

[2] = system: Mus musculus; experiment: (§2) Antiinflammatory activity in DBA/1 mouse collagen-induced arthritis model assessed as reduction in number of PMA/ionomycin-stimulated total DLN cells expressing IFNgamma at 50 ug/kg, sc administered 2 days prior to collagen challenge continued till day 21 post collagen challenge by flow cytometric analysis relative to control; assay type: functional, organism-based
How it was run: (§3)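 CIA mice given test agent (1 μg/dose) or PBS subcutaneously on days −2, 0 and 21. Draining lymph node cells (10^6/mL) in complete RPMI were stimulated ± 50 ng/mL PMA plus 500 ng/mL ionomycin, with 10 μg/mL brefeldin A for 5 h at 37 °C. Cells were surface-stained for CD4, CD8 and γδ, fixed and permeabilized, then stained for intracellular IFNγ and IL-17A. Gating used isotype controls. Cell numbers per individual mouse; naive n = 7, treated groups n = 13.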

[3] = system: Mus musculus; experiment: as §2, with “CD8+ T” for “total DLN”; assay type: functional, organism-based; details: T-cell; how it was run: as §3
[4] = system: Mus musculus; experiment: Antiinflammatory activity in DBA/1 mouse collagen-induced arthritis model assessed as reduction of hind paw width at 50 ug/kg, sc administered 2 days prior to collagen challenge continued till day 21 post collagen challenge; assay type: functional, organism-based
How it was run: (§4)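 Collagen-induced arthritis mice were dosed subcutaneously (1 μg/dose) or given PBS on days −2, 0 and 21. Arthritis was scored clinically and hind paw width measured. Incidence was the % of mice with severity score ≥2 (cumulative) or ≥4 (high score). Results are mean ± SEM. Scores n = 13 per group, pooled from two experiments; paw width n = 7, from a single experiment.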

[5] = molecular target: T1, TLR2/TLR6 (Mus musculus) (UniProt Q9QUN7+Q9EPW9); experiment: Inhibition of TLR2/6 in BALB/c mouse BMDM assessed as downregulation of BLP-stimulated IL-12p40 level at 5 ug/ml preincubated for 18 hrs followed by BLP challenge measured after 24 hrs by ELISA relative to control; assay type: protein-complex assay
How it was run: (§5)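 BALB/c male bone marrow macrophages were differentiated 7 days with L929 supernatant (≥99% CD11b+/F4/80+). Cells were plated at 2 × 10^5/well in triplicate, rested overnight, and given compounds at 5 μg/mL for 18 h. They were then stimulated with 100 ng/mL S. minnesota LPS, 10 ng/mL Pam3CSK4 (BLP) or 0.01 μM CpG for 24 h. Supernatant IL-12p40 and IL-6 were measured by ELISA (sensitivity 16 pg/mL).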

[6] = system: Mus musculus; experiment: as §2, with “CD4+ T” for “total DLN”; assay type: functional, organism-based; details: T-cell; how it was run: as §3
[7] = molecular target: T2, Toll-like receptor 4 (Mus musculus) (UniProt Q9QUK6); experiment: Inhibition of TLR4 in BALB/c mouse BMDM assessed as downregulation of LPS-stimulated IL-12p40 level at 5 ug/ml preincubated for 18 hrs followed by LPS challenge measured after 24 hrs by ELISA relative to control; how it was run: as §5
T2 sequence (whole entry): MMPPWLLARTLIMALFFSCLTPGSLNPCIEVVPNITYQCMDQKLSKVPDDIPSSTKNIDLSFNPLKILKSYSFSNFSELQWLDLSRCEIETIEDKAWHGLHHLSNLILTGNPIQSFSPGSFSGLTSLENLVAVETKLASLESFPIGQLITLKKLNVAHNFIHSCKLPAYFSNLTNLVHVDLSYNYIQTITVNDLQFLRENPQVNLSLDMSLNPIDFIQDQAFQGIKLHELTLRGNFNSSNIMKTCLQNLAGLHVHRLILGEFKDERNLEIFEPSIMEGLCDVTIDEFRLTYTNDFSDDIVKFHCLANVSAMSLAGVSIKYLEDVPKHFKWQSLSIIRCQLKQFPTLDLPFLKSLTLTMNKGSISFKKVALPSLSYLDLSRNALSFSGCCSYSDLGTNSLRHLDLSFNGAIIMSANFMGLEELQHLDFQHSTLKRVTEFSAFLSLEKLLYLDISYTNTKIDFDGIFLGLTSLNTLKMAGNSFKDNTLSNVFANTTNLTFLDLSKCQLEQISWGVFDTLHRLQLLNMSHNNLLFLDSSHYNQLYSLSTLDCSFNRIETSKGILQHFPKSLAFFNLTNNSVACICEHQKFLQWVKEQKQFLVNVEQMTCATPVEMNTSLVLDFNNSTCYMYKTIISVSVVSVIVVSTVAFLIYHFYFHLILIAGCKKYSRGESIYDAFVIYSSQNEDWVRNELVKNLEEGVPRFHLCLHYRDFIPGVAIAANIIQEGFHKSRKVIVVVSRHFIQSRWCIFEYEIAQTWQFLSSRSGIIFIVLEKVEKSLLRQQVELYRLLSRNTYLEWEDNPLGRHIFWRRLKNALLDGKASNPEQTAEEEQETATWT

[8] = species on record: Mus musculus; experiment: Inhibition of TLR4/IL-1R in BALB/c mouse BMDM assessed as downregulation of LPS-stimulated MyD88 protein expression at 1 ug/mL after 20 hrs by Western blotting analysis relative to control; how it was run: as §1
[9] = molecular target: T1, TLR2/TLR6 (Mus musculus); experiment: Inhibition of TLR2/6-mediated NFkappaB p65 activation in BLP-stimulated BALB/c mouse BMDM at 5 ug/ml preincubated for 18 hrs followed by BLP challenge measured after 1 hr by TransAM ELISA; assay type: protein-complex assay
How it was run: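 Bone marrow macrophages (4 × 10^6/well) had their medium changed after 24 h, were pretreated with compounds at 5 μg/mL for 18 h, then stimulated for 1 h with 100 ng/mL LPS, 10 ng/mL BLP or 1 μM CpG. Activated NFκB p65 in nuclear extracts was measured by TransAM ELISA in duplicate.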

[10] = Cytotoxicity against mouse BMDC assessed as reduction in cell viability
[11] = system: Mus musculus; experiment: as §2, with “effect on” for “reduction in”, “gammadelta+ T” for “total DLN”; assay type: functional, organism-based; details: T-cell
[12] = system: Mus musculus; experiment: Antiinflammatory activity in DBA/1 mouse assessed as reduction in number of PMA/ionomycin-stimulated gammadelta+ T cells expressing IL-17 at 50 ug/kg, sc administered 2 days prior to collagen challenge continued till day 21 post collagen challenge by flow cytometric analysis relative to control; assay type: functional, organism-based; details: T-cell; how it was run: as §3
[13] = system: Mus musculus; experiment: Antiinflammatory activity in DBA/1 mouse collagen-induced arthritis model assessed as reduction of disease incidence at 50 ug/kg, sc administered 2 days prior to collagen challenge continued till day 21 post collagen challenge; assay type: functional, organism-based; how it was run: as §4

fold change (FC) [1]: 0.736 | inhibition [5]: Active | inhibition [7]: Active | fold change (FC) [8]: 1.09 | inhibition [9]: Active
SMILES: CN(C)CCS(=O)(=O)Cc1ccc(Br)cc1
Activity [2]: Active | Activity [3]: Active | Activity [4]: Active | Activity [6]: Active | Activity [10]: Non-toxic | Activity [11]: inactive | Activity [12]: Active | Activity [13]: Active
